Bioassay records as filed in PubChem.
In the library only some 3.6% were active in any assay of this set; here they are far more common.
PfHsp90 yeast 2: reduces growth (ATP signal) of yeast expressing P. falciparum Hsp90. 310,000 compounds, 0.32% hits. inhibition, % at 9.4 µM. S. cerevisiae expressing PfHsp90, BacTiter-Glo ATP, 48 h; yeast lacking PDR1 and PDR3 efflux regulators;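 active = every replicate shows inhibition above about 80%, whatever the replicate mean, limit read from the data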;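 also: 0% = DMSO neutral controls and 100% = 20 µM radicicol positive controls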
Beta apoptosis: beta cell apoptosis inhibition | INS-1E cytokine-induced death, ATP luminescence, 48 h; percent of positive-control rescue, neutral wells zero | 300,000 compounds, 0.8% hits | protection from apoptosis, % (concentration not given with the values);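 active = Every replicate reaches about 75%, or at least half do and their mean reaches it too, limit read from the data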;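 also: 0% = cytokine-treated negative control wells and 100% = positive control rescue; higher means more ATP so stronger rescue from cytokine killing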
CSC inhib: blocks cancer stem cells | cancer stem cell-like cells viability, luminescence | inhibition, % at 7.5 µM | 300,000 compounds, 1.1% hits | AID 2717; in the data active = inhibition above about 75%; tested in HMLE shEcad cells
SKKanGAS inh: inhibitors of SKKanGAS S. pyogenes growth in kanamycin (SK-promoter or general growth effect); AID 1662; BacTiter-Glo, 6 h; inhibition, % at 7.5 µM; 300,000 compounds, 1.3% hits;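 active = mean replicate score, as percent of positive control median, at least 50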;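 also: strain carries kanamycin resistance gene driven by streptokinase promoter and grows in 40 µg/ml kanamycin; loss of luminescence reflects streptokinase promoter inhibition or plain growth inhibition; 0% = median of DMSO wells and 100% = positive control at its reference dose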
T cruzi repl: T. cruzi replication inhibition | T. cruzi beta-gal in NIH3T3, luminescence, 90 h | inhibition, % (no concentration beside the values) | 300,000 compounds, 1.4% hits;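 active = mean inhibition across valid replicates above about 55%, limit read from the data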;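 also: signal also drops with host cell toxicity which is not excluded here; 0% = plate median of DMSO wells and 100% = zero luminescence signal; higher percent means less beta-gal luminescence so fewer parasites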
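assay system = mouse NIH/3T3 fibroblasts infected with β-gal-expressing T. cruzi Tulahuen C4 | input = 5,000 NIH/3T3 host cells per well | buffer or medium = DMEM plus 2% FBS | timing = 3 h host attachment, then at least 90 h co-culture | measured by = GalScreen luminescence, 60 min | evaluation = luminescence reflecting intracellular parasite burden, expressed as percent inhibition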
HIF act: HIF pathway transcriptional activation; U2OS HRE-luciferase reporter, luminescence; normalized: DMSO 0%, desferrioxamine 100%; activation, % at 7.5 µM (by protocol); 300,000 compounds, 0.32% hits; AID 1910;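 active = mean activation of at least 10% of the iron chelator positive control signal, with at least half of replicates also reaching 10%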
Starred values were filed as active, the others as inactive; . = not tested or not shown; + = active, no number.

SMILES	PfHsp90 yeast 2	Beta apoptosis	CSC inhib	SKKanGAS inh	T cruzi repl	HIF act
CC1CCCN(c2ccc(C(=O)N3CCC4(CC3)OCCO4)cc2[N+](=O)[O-])C1 (stereo not given)	-2	-27	116*	-4	12	0
CC1=C(C(=O)O)N2C(=O)C(NC(=O)Cc3ccccc3)C2SC1 (stereo not given)	30	-5	-3	95*	-5	0
CCOC(=O)c1c(NC(=O)C(c2ccccc2)c2ccccc2)sc2c1C1CCN2CC1	21	52	82*	22	55*	0
O=[N+]([O-])c1ccc(N2CCNCC2)cc1NCc1ccco1	-15	-3	9	2	5	-1
COc1ccc(-n2c(/C=C/c3ccc(O)cc3)nc3ccccc3c2=O)cc1	-10	.	38	18	24	0
COC(=O)C1=C(c2ccc(F)cc2OCc2ccccc2)C[C@@H]2CC[C@H]1N2C(=O)NC1CC1	2	0	-13	.	.	.
CC1(C)N=C(c2ccccc2)[C@@H]2C(c3ccc([N+](=O)[O-])cc3)N21 (stereo not given in full)	-28	0	-18	4	-8	-1
Cc1cccc(CSc2nc3c(cc2C#N)CN(C)CC3)c1	-1	-1	37	-1	59*	0
COc1ccc(-[n+]2c(-c3ccccc3)cc(-c3ccccc3)cc2-c2ccccc2)cc1	.	111*	42	-4	29	-1
Cc1cccc(OCCn2cccc2/C=C2/C(=O)NC(=O)N(Cc3ccco3)C2=O)c1	.	-5	35	26	-5	592*
O=C1NC(=O)C2(CCN(c3ccccc3)CC2)C(=O)N1	1	.	.	.	.	.
COc1cc(CN2CCCC(C(=O)c3sccc3C)C2)cc(OC)c1O (stereo not given)	16	4	-19	-11	30	-1
COC(=O)C1=C(c2cccc(OCc3ccccc3)c2)C[C@@H]2CC[C@H]1N2C(=O)NCCN1CCOCC1	7	0	10	.	.	.
O=[N+]([O-])c1ccc(-[n+]2c(-c3ccccc3)cc(-c3ccccc3)cc2-c2ccccc2)cc1	-17	.	0	-5	57*	0
O=[N+]([O-])c1ccc(N2CCNCC2)cc1N1CCCCCC1	-29	-6	8	-3	7	0
C[C@H]1CCCC(=O)CCC/C=C/c2cc(O)cc(O)c2C(=O)O1	-30	-10	12	-6	5	0
Fc1ccc(C[n+]2c(-c3ccccc3)cc(-c3ccccc3)cc2-c2ccccc2)cc1	.	128*	37	7	55*	1
CN1CCN(C(=O)COc2ccc(N(C)S(=O)(=O)c3ccc(F)cc3)cc2)CC1	13	0	2	-4	79*	0
Cn1c(O)c(C(=Nc2ccc(F)cc2)c2ccccc2Cl)c(=O)n(C)c1=O	106*	-13	-14	-4	8	1
C[C@@H]1C(=O)O[C@H]2[C@H](O)[C@]34[C@@H]5OC(=O)[C@]3(OC3OC(=O)[C@H](O)C34[C@H](C(C)(C)C)[C@@H]5O)[C@@]12O (stereo not given in full)	-20	.	.	.	.	.
Cc1[nH]nc2ccc(-c3cncc(OC[C@@H](N)Cc4c[nH]c5ccccc45)c3)cc12	-7	.	.	.	.	.
O=c1c2ccccc2nc(-c2cccs2)n1-c1ccccc1	-28	0	2	5	1	0
CC(C)c1ccc(N2C(=O)NC(=O)/C(=C\c3cnc(-c4ccccc4)nc3)C2=O)cc1	-1	-4	0	11	6	0
O=C1NC(=O)N(Cc2ccccc2)C(=O)/C1=C/C=C/c1ccco1	9	-1	90*	.	-54	0
COC1CC(OC2CCC3(C)C(CCC4C3CCC3(C)C(C5=CC(=O)OC5)C(OC(C)=O)CC43O)C2)OC(C)C1OC1OC(COC2OC(CO)C(O)C(O)C2O)C(O)C(O)C1O (stereo not given)	.	.	79*	-1	-10	-2
SMILES	PfHsp90 yeast 2	Beta apoptosis	CSC inhib	SKKanGAS inh	T cruzi repl	HIF act
CC(=O)OC(C)(C)/C=C/C(=O)C(C)(O)C1[C@H](O)C[C@@]2(C)C3CC=C4C(CC[C@@H](O)C4(C)C)[C@]3(CO)C(=O)C[C@]12C (stereo not given in full)	26	.	41	-4	56*	-4
CCC1([N+](=O)[O-])COP(=O)(NCc2cccnc2)OC1 (stereo not given)	0	.	.	.	.	.
C[C@H]1CCC/C=C/[C@@H]2C[C@H](O)C[C@H]2[C@H](O)/C=C/C(=O)O1	1	117*	100*	.	.	.
COc1c(C=C2C(=O)NC(=O)NC2=O)c(CCN(C)C(=O)c2ccccc2)cc2c1OCO2	-20	.	-3	0	-3	0
O=c1c2ccccc2nc(-c2ccc(-c3ccccc3)cc2)n1-c1ccncc1	107*	3	-3	3	84*	1
O=[N+]([O-])c1cc(S(=O)(=O)c2ccc(O)c([N+](=O)[O-])c2)ccc1O	1	-4	12	3	3	36*
CSc1ncc(CN2CCCC(C(=O)c3sccc3C)C2)cn1 (stereo not given)	4	-7	2	0	11	0
CN1CCN(c2ccc([N+](=O)[O-])c(NCc3ccco3)c2)CC1	-2	3	93*	-2	46	-1
C[CH2][Hg][S]c1ccccc1C(=O)O	109*	114*	104*	.	.	.
C[C@]12CCC3C(C(=O)C[C@H]4C[C@@H](O)CC[C@]34C)C1CCC2=O (stereo not given in full)	15	2	-9	.	.	.
COC(=O)C(Cc1ccc(N(CCCl)CCCl)cc1)N=Cc1ccccc1O (stereo not given)	1	106*	83*	8	44	4
CCOC(=O)c1cc2c(cn1)[C@@H](CCO)NC2	22	.	.	.	.	.
C=C(C=O)CC1CC(O)[C@]2(C)OC3CC4OC5C[C@]6(C)O[C@]7(C)CCC8OC9C[C@]%10(C)OC%11C(C)=CC(=O)OC%11CC%10OC9C[C@@H](C)C8OC7CC6O[C@]5(C)CC5OC5C4OC3CC2O1 (stereo not given in full)	-3	101*	9	26	46	-1
CCC(c1ccc(C)cc1)N1C(=O)C2C3CCC(O3)C2C1=O (stereo not given)	-1	-3	-5	.	.	.
CCCOc1ccc(C(=O)NC(=S)N2C[C@H]3C[C@H](C2)c2cccc(=O)n2C3)cc1	5	-1	1	4	-6	1
Cc1ccsc1C(=O)C1CCCN(Cc2cc3ccccc3o2)C1 (stereo not given)	-3	-1	15	0	45	-1
FC(F)(F)c1ccc(CNCCc2ccc3c(c2)OCO3)cc1	5	-9	41	-9	55*	0
N=c1c2c(n(Cc3ccc(Cl)cc3Cl)c3c1CCC3)CCCC2	-5	121*	16	6	51	0
COc1ccc(CN(CCc2c[nH]c3ccccc23)Cc2ccc(OC)cc2)cc1	32	.	.	.	.	.
CC1=NNC(=O)C1Br (stereo not given)	-3	.	.	.	.	.
